The record followed here is ChEMBL document CHEMBL1126298, “New triazine derivatives as potent modulators of multidrug resistance” (1992).

The test system of test [1] is P388. The experiment in a line: Antitumor activity of vincristine against P388 leukemia cell line in mice at a dose of 100 mg/kg. The format is functional, Mus musculus.
For test [2], the system named is KB. The experiment in a line: Increase in adriamycin uptake in modulator-treated cells relative to untreated KB-A1 cells at a concentration of 5 uM. The format is functional, Homo sapiens. The method, boiled down: (§1)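 DC-3F/AD or KB-A1 cells (5 × 10⁶/mL) were incubated at 37 °C for 5 h with 50 μM adriamycin plus modulator (2.5–10 μM range). ADR fluorescence of 10 000 cells was read by flow cytometry at 4 °C with 488 nm argon-laser excitation. The value is the increase in mean fluorescence of treated cells over untreated cells.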

Test [3] relates to DC3F/AD. Kind of test: Percent of cell viability remaining after incubating the cells with the modulator alone a concentration of 5 uM. The format is functional, Cricetulus griseus. The gist of the method:
(§2)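 Cells were grown with modulator alone for 4 days under the same conditions as the chemosensitivity assay, and read by MTT. Viability = (absorbance with modulator/absorbance of control cells) × 100. "tox" marks viability below 25%.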

The subject of test [4] is DC3F/AD. Kind of test: Percent of cell viability remaining after incubating with a 10 uM concentration. The format is functional, Cricetulus griseus. The gist of the method:
as §2

Test [5] relates to DC3F/AD. The experiment in a line: In vitro activity in DC-3F/AD cell line Ratio of IC50(actinomycin D alone) / IC50(actinomycin D + modulator) at a concentration of 10 uM.
Test [6] relates to KB. The experiment in a line: Percent of cell viability remaining after incubating the cells with the modulator alone. Also on record: concentration or dose not given beside the values. It counts as functional, Homo sapiens. The gist of the method:
as §2

In test [7] the test system is DC3F/AD. Kind of test: Increase in adriamycin uptake in modulator-treated cells relative to untreated cells at a concentration of 10 uM. It counts as functional, Cricetulus griseus. The gist of the method:
as §1

For test [8], the system named is DC3F/AD. Kind of test: Increase in adriamycin uptake in modulator-treated cells relative to untreated cells at a concentration of 5 uM. It counts as functional, Cricetulus griseus. The method, boiled down: as §1
Test [9] concerns KB. The experiment in a line: In vitro activity in KB-A1 cell line activity expressed as fold reversion (Ratio of IC50(adriamycin alone) / IC50(adriamycin + modulator) at a concentration of 5 uM. It counts as functional, Homo sapiens. The method, boiled down:
(§3)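 Human epidermoid KB-A1 cells (Pgp-overexpressing) were grown in RPMI 1640 with 10% FCS and 10 mM HEPES (pH 7.4). They were exposed for 4 days to adriamycin (nine graded concentrations, in triplicate) with or without 5 μM modulator. IC50 was read by the MTT assay. Fold reversion = IC50(ADR alone)/IC50(ADR + modulator).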

The subject of test [10] is P388. The experiment in a line: Antitumor activity of vincristine against P388 leukemia cell line in mice at a dose of 50 mg/kg. It counts as functional, Mus musculus.
For test [11], the system named is DC3F/AD. The experiment in a line: In vitro activity in DC-3F/AD cell line(Ratio of IC50(actinomycin D alone) / IC50(actinomycin D + modulator) at a concentration of 5 uM.
Test [12] deals with KB. The experiment in a line: Compound was evaluated for the in vitro activity in KB-A1 cell line. Activity expressed as fold reversion (Ratio of IC50(adriamycin alone) / IC50(adriamycin + modulator) at a concentration of 5 uM. The format is functional, Homo sapiens. The gist of the method:
as §3

As usually defined, the T/C is the ratio of treated to control. With `C=CCNc1nc(NCC=C)nc(N2CCC(NCC3c4ccccc4CCc4ccccc43)CC2)n1`, the T/C amounted to 167% in the test with P388 [1] and 161% in the test with P388 [10]. In addition, the Increase is given as 53.6 with KB [2], 38.3 with DC3F/AD [7] and 33 with DC3F/AD [8]. For the same compound, the Viability turned out to be 98% with DC3F/AD [3], 54% with DC3F/AD [4] and 68% with KB [6]. In addition, the Fold reversion with DC3F/AD [5] came out at 6021; in the test with KB [9], 252; in the test with DC3F/AD [11], 3144.
Turning to `C=CCNc1nc(NCC)nc(N2CCC(NCC3c4ccccc4CCc4ccccc43)CC2)n1`, the T/C with P388 [1] is given as 174%; in the test with P388 [10], 190%. Further, the Increase is 45.9 with KB [2], 24.9 with DC3F/AD [7] and 23.1 in the test with DC3F/AD [8]. In addition, the Viability in the test on DC3F/AD [3] turned out to be 114%; in the test on DC3F/AD [4], 64%; in the test on KB [6] it was 58%. Also, the Fold reversion turned out to be 10684 in the test on DC3F/AD [5], 201 in the test with KB [9] and 2499 in the test with DC3F/AD [11].
As for `C=CCNc1nc(OC)nc(N2CCC(NCC3c4ccccc4CCc4ccccc43)CC2)n1`, the Increase in the test on KB [2] is on record as 40.7; in the test with DC3F/AD [7], 28.5; with DC3F/AD [8] it was 23.9. Also, the values for the Viability in the test on DC3F/AD [3], in the test on DC3F/AD [4] and with KB [6] were 86%, 79% and 91%, respectively. Besides, the Fold reversion with DC3F/AD [5] was found to be 1078; with KB [9], 138; in the test with DC3F/AD [11], 1092.
Regarding `C=CCNc1nc(NCC=C)nc(N2CCC(CNC3c4ccccc4CCc4ccccc43)CC2)n1`, the figures for the Increase in the test with KB [2], in the test with DC3F/AD [7] and in the test on DC3F/AD [8] were 29.8, 20.5 and 14, respectively. Moreover, the results for the Viability in the test on DC3F/AD [3], in the test on DC3F/AD [4] and in the test on KB [6] were 96%, 72% and 105%, respectively. Further, the Fold reversion came out at 544 with DC3F/AD [5], 126 in the test with KB [9] and 173 in the test on DC3F/AD [11].
`C=CCNc1nc(NCC=C)nc(NCCN2CCN(C3c4ccccc4CCc4ccccc43)CC2)n1`: the Increase turned out to be 26.2 with KB [2], 10.5 in the test with DC3F/AD [7] and 10.2 in the test with DC3F/AD [8]. The Fold reversion in the test with DC3F/AD [5] and in the test with KB [12] was <25 each time.
Consider `C=CCNc1nc(NCC=C)nc(N2CCC(NCC3c4ccccc4Oc4ccccc43)CC2)n1`, for which the results for the Increase in the test on KB [2], with DC3F/AD [7] and with DC3F/AD [8] were 43.9, 25.7 and 19.4, respectively. The Viability in the test with DC3F/AD [3] is given as 91%; with DC3F/AD [4], 85%; with KB [6], 106%. The results for the Fold reversion in the test with DC3F/AD [5], in the test on KB [9] and in the test on DC3F/AD [11] were 2584, 140 and 844, respectively.
As to `C=CCNc1nc(NCC=C)nc(N2CCC(NCC3c4ccccc4CSc4ccccc43)CC2)n1` (centres undefined), the Increase in the test on KB [2] is recorded as 57.3; with DC3F/AD [7], 32.6; in the test with DC3F/AD [8] it was 33.5. Moreover, the Viability with DC3F/AD [3] was found to be 83%; in the test with DC3F/AD [4], 72%; in the test with KB [6] it was 108%. Also, the Fold reversion was found to be 6046 with DC3F/AD [5], 393 in the test on KB [9] and 867 in the test with DC3F/AD [11].
`C=CCNc1nc(NCC=C)nc(N2CCC(N(C)CC3c4ccccc4CCc4ccccc43)CC2)n1`: the Increase in the test on KB [2] was 25.6; with DC3F/AD [7] it was 21.8; in the test on DC3F/AD [8] it was 17.8. Moreover, the Viability with DC3F/AD [3] was determined as 70%; with DC3F/AD [4] it was 69%; with KB [6] it was 111%. For the same compound, the Fold reversion in the test with DC3F/AD [5] stood at 3035; in the test with KB [9], 118; with DC3F/AD [11] it was 834.
`CN(C)c1nc(N(C)C)nc(N2CCC(NCC3c4ccccc4CCc4ccccc43)CC2)n1`: the Increase stood at 16.4 with KB [2], 30.6 in the test on DC3F/AD [7] and 29.4 in the test on DC3F/AD [8]. Moreover, the Viability in the test with DC3F/AD [3] amounted to 71%; with DC3F/AD [4], 66%; with KB [6], 28%. The Fold reversion in the test with DC3F/AD [5] is 544; in the test on KB [9], 7; in the test on DC3F/AD [11] it was 187.
On to `C=CCNc1nc(NCC=C)nc(N2CCC(NCC3c4ccccc4-c4ccccc43)CC2)n1`, for which the Increase amounted to 20.6 in the test with KB [2], 23.2 in the test on DC3F/AD [7] and 19.6 with DC3F/AD [8]. The results for the Viability in the test with DC3F/AD [3], in the test on DC3F/AD [4] and with KB [6] were 78%, 75% and 42%, respectively. Also, the Fold reversion is given as 589 in the test with DC3F/AD [5], 57 in the test with KB [9] and 170 in the test with DC3F/AD [11].
Take `C=CCNc1nc(NCC=C)nc(N2CCC(NCC3c4ccccc4C=Cc4ccccc43)CC2)n1`: the results for the T/C in the test with P388 [1] and with P388 [10] were 172% and 196%, respectively. The Increase in the test on KB [2] turned out to be 59.2; with DC3F/AD [7], 25.8; with DC3F/AD [8] it was 24.5. The Viability in the test with DC3F/AD [3] was 86%; in the test on KB [6] it was 31%. In addition, the Fold reversion with DC3F/AD [5] is recorded as <25; in the test on KB [9], 640; in the test with DC3F/AD [11] it was 1420.
For the compound `C=CCNc1nc(NCC=C)nc(N2CCC(NC3CC4c5ccccc5C3c3ccccc34)CC2)n1` (centres undefined), the values for the Increase with KB [2], in the test with DC3F/AD [7] and in the test on DC3F/AD [8] were 43.8, 35.9 and 32.9, respectively. Also, the figures for the Viability with DC3F/AD [3], in the test on DC3F/AD [4] and in the test with KB [6] were 98%, 102% and 133%, respectively. The values for the Fold reversion with DC3F/AD [5], in the test with KB [9] and in the test with DC3F/AD [11] were 4264, 118 and 1638, respectively.
Turning to `C=CCNc1nc(NCC=C)nc(N2CCC(NCC3c4ccccc4CCCc4ccccc43)CC2)n1`, the values for the T/C in the test with P388 [1] and in the test with P388 [10] were 186% and 173%, respectively. For the same compound, the Increase worked out at 44.1 in the test on KB [2], 21.6 in the test with DC3F/AD [7] and 22.3 in the test with DC3F/AD [8]. Further, the Viability came out at 105% with DC3F/AD [3] and 89% with KB [6]. The Fold reversion in the test with DC3F/AD [5] is recorded as <25; in the test with KB [9], 177; in the test on DC3F/AD [11], 2951.
For `C=CCNc1nc(NCC=C)nc(N2CCC(NCC3c4ccccc4NC(=O)c4ccccc43)CC2)n1` (centres undefined), the Increase with KB [2] came out at 48.4; in the test with DC3F/AD [7], 41.5; in the test with DC3F/AD [8], 2.2. Besides, the Viability came to 106% in the test on DC3F/AD [3], 100% in the test on DC3F/AD [4] and 113% in the test with KB [6]. Further, the Fold reversion in the test with DC3F/AD [5] is 583; in the test with KB [9], 315; with DC3F/AD [11] it was 2.
Regarding `C=CCNc1nc(NCC=C)nc(NCC(O)CN2CCN(C3c4ccccc4CCc4ccccc43)CC2)n1` (centres undefined), the results for the Increase in the test on KB [2], with DC3F/AD [7] and in the test on DC3F/AD [8] were 29.2, 27.6 and 24.3, respectively. For the same compound, the Fold reversion with DC3F/AD [5], in the test on KB [12] and in the test with DC3F/AD [11] was <25 in each case.
